Results: ChEMBL document CHEMBL3097989, “Antimicrobial activity of de novo designed cationic peptides against multi-resistant clinical isolates” (Eur J Med Chem, 2014)
Blank lines part the entries; values can stand above or below the compound they belong to. Where a SMILES comes first, the peptide text is derived from it.

Columns and labels:
[1] = system: Klebsiella pneumoniae; assay: Antibacterial activity against Klebsiella pneumoniae PFAV3 by microdilution test; type: functional
Procedure, shortened: (§1)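 MIC by standard broth microdilution following CLSI recommendations, in Mueller Hinton broth supplemented with Ca²⁺ (20-25mg/L) and Mg²⁺ (10-12.5mg/L); peptides tested against a panel of multi-resistant clinical isolates plus ATCC reference strains.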

[2] = system: Staphylococcus epidermidis; assay: Antibacterial activity against Staphylococcus epidermidis M2921 clinical isolate expressing mecA gene by microdilution test; type: functional
Procedure, shortened: (§2)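 MIC by standard broth microdilution following CLSI recommendations, in Mueller Hinton broth supplemented with Ca²⁺ (20-25 mg/L) and Mg²⁺ (10-12.5 mg/L); ATCC reference strains included in the panel.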

[3] = system: Escherichia coli; assay: Antibacterial activity against Escherichia coli M9884 by microdilution test; type: functional; procedure, shortened: as §1
[4] = system: Pseudomonas aeruginosa; assay: Antibacterial activity against Pseudomonas aeruginosa M7907 clinical isolate expressing blaPER gene by microdilution test; type: functional; procedure, shortened: as §2
[5] = system: Staphylococcus aureus; assay: Antibacterial activity against Staphylococcus aureus ATCC 29213 by microdilution test; type: functional; procedure, shortened: as §2
[6] = system: Acinetobacter sp.; assay: Antibacterial activity against Acinetobacter sp. M5277 clinical isolate expressing blaPER gene by microdilution test; type: functional; procedure, shortened: as §1
[7] = system: Enterococcus faecalis; assay: Antibacterial activity against Enterococcus faecalis ATCC 29212 by microdilution test; type: functional; procedure, shortened: as §1
[8] = system: Klebsiella pneumoniae; assay: Antibacterial activity against Klebsiella pneumoniae M9140 clinical isolate expressing blaCIT gene by microdilution test; type: functional; procedure, shortened: as §1
[9] = system: Acinetobacter sp.; assay: Antibacterial activity against Acinetobacter sp. M7978 clinical isolate expressing blaIMP-1 gene by microdilution test; type: functional; procedure, shortened: as §1
[10] = system: Staphylococcus aureus; assay: Antibacterial activity against Staphylococcus aureus P239 clinical isolate expressing ermC gene by microdilution test; type: functional; procedure, shortened: as §2
[11] = system: Escherichia coli; assay: Antibacterial activity against Escherichia coli PLCA1 clinical isolate expressing blaCTX-M-2 and blaTEM-1 gene by microdilution test; type: functional; procedure, shortened: as §1
[12] = system: Acinetobacter sp.; assay: Antibacterial activity against Acinetobacter sp. M5949 clinical isolate expressing blaOXA-23 and blaOXA-GVI gene by microdilution test; type: functional; procedure, shortened: as §1
[13] = system: Klebsiella pneumoniae; assay: Antibacterial activity against Klebsiella pneumoniae M1803 clinical isolate expressing blaPER-2, blaCTX-M-2, blaTEM-1, blaSHV and blaOXA-9 gene by microdilution test; type: functional; procedure, shortened: as §1
[14] = system: Staphylococcus aureus; assay: Antibacterial activity against Staphylococcus aureus P33 clinical isolate expressing msrA gene by microdilution test; type: functional; procedure, shortened: as §2
[15] = system: Pseudomonas aeruginosa; assay: Antibacterial activity against Pseudomonas aeruginosa ATCC 27853 by microdilution test; type: functional; procedure, shortened: as §1
[16] = system: Staphylococcus saprophyticus; assay: Antibacterial activity against Staphylococcus saprophyticus M4070 clinical isolate expressing mecA gene by microdilution test; type: functional; procedure, shortened: as §2
[17] = system: Enterococcus faecium; assay: Antibacterial activity against Enterococcus faecium M2619 clinical isolate expressing vanB gene by microdilution test; type: functional; procedure, shortened: as §1
[18] = system: Staphylococcus cohnii; assay: Antibacterial activity against Staphylococcus cohnii M6767 clinical isolate expressing mecA gene by microdilution test; type: functional; procedure, shortened: as §2
[19] = system: Acinetobacter sp.; assay: Antibacterial activity against Acinetobacter sp. M5282 clinical isolate expressing blaOXA-51 gene by microdilution test; type: functional; procedure, shortened: as §1
[20] = system: Enterococcus faecalis; assay: Antibacterial activity against Enterococcus faecalis M4992 clinical isolate expressing vanA gene by microdilution test; type: functional; procedure, shortened: as §1
[21] = system: Pseudomonas aeruginosa; assay: Antibacterial activity against Pseudomonas aeruginosa M5200 clinical isolate expressing blaVIM and blaGES-1 gene by microdilution test; type: functional; procedure, shortened: as §2
[22] = system: Staphylococcus aureus; assay: Antibacterial activity against Staphylococcus aureus P28 clinical isolate expressing ermA gene by microdilution test; type: functional; procedure, shortened: as §2
[23] = system: Staphylococcus epidermidis; assay: Antibacterial activity against Staphylococcus epidermidis M2931 by microdilution test; type: functional; procedure, shortened: as §2
[24] = system: Staphylococcus aureus; assay: Antibacterial activity against Staphylococcus aureus P204 clinical isolate expressing ermA gene by microdilution test; type: functional; procedure, shortened: as §2
[25] = system: Klebsiella pneumoniae; assay: Antibacterial activity against Klebsiella pneumoniae M9170 clinical isolate expressing blaOXA-GIII gene by microdilution test; type: functional; procedure, shortened: as §1
[26] = system: Acinetobacter sp.; assay: Antibacterial activity against Acinetobacter sp. M13523 clinical isolate expressing blaOXA-51 gene by microdilution test; type: functional; procedure, shortened: as §1
[27] = system: Staphylococcus haemolyticus; assay: Antibacterial activity against Staphylococcus haemolyticus M2976 clinical isolate expressing mecA gene by microdilution test; type: functional; procedure, shortened: as §2
[28] = system: Escherichia coli; assay: Antibacterial activity against Escherichia coli M9209 clinical isolate expressing blaKPC-2 gene by microdilution test; type: functional; procedure, shortened: as §1
[29] = system: Escherichia coli; assay: Antibacterial activity against Escherichia coli M5306 clinical isolate expressing blaPER-2, blaCTX-M-2 and blaTEM-1 gene by microdilution test; type: functional; procedure, shortened: as §1
[30] = system: Pseudomonas aeruginosa; assay: Antibacterial activity against Pseudomonas aeruginosa M11005 clinical isolate expressing blaKPC-2 gene by microdilution test; type: functional; procedure, shortened: as §1
[31] = system: Enterococcus faecalis; assay: Antibacterial activity against Enterococcus faecalis M4449 clinical isolate expressing vanA gene by microdilution test; type: functional; procedure, shortened: as §1
[32] = system: Enterococcus faecium; assay: Antibacterial activity against Enterococcus faecium M2304 clinical isolate expressing vanA gene by microdilution test; type: functional; procedure, shortened: as §1
[33] = system: Klebsiella pneumoniae; assay: Antibacterial activity against Klebsiella pneumoniae M9375 clinical isolate expressing blaCTX-M-2, blaTEM-1 and blaSHV-1 gene by microdilution test; type: functional; procedure, shortened: as §1
[34] = system: Klebsiella pneumoniae; assay: Antibacterial activity against Klebsiella pneumoniae M13540 clinical isolate expressing blaKPC-2 gene by microdilution test; type: functional; procedure, shortened: as §1
[35] = system: Escherichia coli; assay: Antibacterial activity against Escherichia coli PCOS15 clinical isolate expressing blaPER-2 and blaTEM-1 gene by microdilution test; type: functional; procedure, shortened: as §1
[36] = system: Staphylococcus aureus; assay: Antibacterial activity against Staphylococcus aureus M6794 clinical isolate expressing mecA gene by microdilution test; type: functional; procedure, shortened: as §2
[37] = system: Enterococcus gallinarum; assay: Antibacterial activity against Enterococcus gallinarum M2685 clinical isolate expressing vanC1 and vanA gene by microdilution test; type: functional; procedure, shortened: as §1
[38] = system: Enterococcus faecalis; assay: Antibacterial activity against Enterococcus faecalis M6534 clinical isolate expressing vanB gene by microdilution test; type: functional; procedure, shortened: as §1
[39] = system: Staphylococcus epidermidis; assay: Antibacterial activity against Staphylococcus epidermidis M2923 by microdilution test; type: functional; procedure, shortened: as §2
[40] = system: Pseudomonas aeruginosa; assay: Antibacterial activity against Pseudomonas aeruginosa M5470 by microdilution test; type: functional; procedure, shortened: as §2
[41] = system: Klebsiella pneumoniae; assay: Antibacterial activity against Klebsiella pneumoniae M5825 clinical isolate expressing blaGES-3 and blaCTX-M-2 gene by microdilution test; type: functional; procedure, shortened: as §1
[42] = system: Staphylococcus aureus; assay: Antibacterial activity against Staphylococcus aureus M6820 clinical isolate expressing mecA gene by microdilution test; type: functional; procedure, shortened: as §2
[43] = system: Staphylococcus aureus; assay: Antibacterial activity against Staphylococcus aureus M6276 clinical isolate expressing ermA and lnuA gene by microdilution test; type: functional; procedure, shortened: as §2
[44] = Toxicity in human RBC assessed as hemolytic activity relative to control; type: cell-based, Erythrocyte; conditions: red blood cells (RBC), read-out: Activity
Procedure, shortened: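 Heparinized human whole blood diluted 3x in PBS and centrifuged 10 min at 1500 rpm, repeated three times. Cells resuspended to 10% (v/v), then diluted to about 0.5% (v/v). Peptides added at various concentrations for 30 min at 37 °C. Supernatant absorbance read at 550 nm. Lysis calculated against buffer (0%) and water (100%). Readings taken in triplicate and averaged.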

[45] = system: Acinetobacter sp.; assay: Antibacterial activity against Acinetobacter sp. M9665 clinical isolate expressing blaOXA-51 gene by microdilution test; type: functional; procedure, shortened: as §1
[46] = system: Klebsiella pneumoniae; assay: Antibacterial activity against Klebsiella pneumoniae M9491 clinical isolate expressing blaMOX gene by microdilution test; type: functional; procedure, shortened: as §1
[47] = system: Staphylococcus warneri; assay: Antibacterial activity against Staphylococcus warneri M6823 clinical isolate expressing mecA gene by microdilution test; type: functional; procedure, shortened: as §2
[48] = system: Acinetobacter sp.; assay: Antibacterial activity against Acinetobacter sp. M5179 clinical isolate expressing blaOXA-51 gene by microdilution test; type: functional; procedure, shortened: as §1
[49] = system: Staphylococcus aureus; assay: Antibacterial activity against Staphylococcus aureus M4046 clinical isolate expressing mecA gene by microdilution test; type: functional; procedure, shortened: as §2

MIC90 [1]: 128 µg/mL
MIC90 [2]: 8 µg/mL
MIC90 [3]: 64 µg/mL
MIC90 [4]: 128 µg/mL
MIC90 [5]: 32 µg/mL
MIC90 [6]: 32 µg/mL
MIC90 [7]: 128 µg/mL
MIC90 [8]: 64 µg/mL
MIC90 [9]: 16 µg/mL
MIC90 [10]: 32 µg/mL
MIC90 [11]: 64 µg/mL
MIC90 [12]: 32 µg/mL
MIC90 [13]: 1020 µg/mL
MIC90 [14]: 32 µg/mL
MIC90 [15]: 256 µg/mL
MIC90 [16]: 8 µg/mL
MIC90 [17]: 16 µg/mL
MIC90 [18]: 4 µg/mL
MIC90 [19]: 8 µg/mL
MIC90 [20]: 128 µg/mL
MIC90 [21]: 512 µg/mL
MIC90 [22]: 32 µg/mL
MIC90 [23]: 16 µg/mL
MIC90 [24]: 64 µg/mL
MIC90 [25]: 128 µg/mL
MIC90 [26]: 32 µg/mL
MIC90 [28]: 64 µg/mL
MIC90 [29]: 64 µg/mL
MIC90 [30]: 512 µg/mL
MIC90 [31]: 128 µg/mL
MIC90 [32]: 4 µg/mL
MIC90 [33]: 32 µg/mL
MIC90 [34]: 256 µg/mL
MIC90 [35]: 64 µg/mL
MIC90 [36]: 64 µg/mL
MIC90 [37]: 16 µg/mL
MIC90 [38]: 256 µg/mL
MIC90 [39]: 8 µg/mL
MIC90 [40]: 512 µg/mL
MIC90 [41]: 64 µg/mL
MIC90 [42]: 128 µg/mL
MIC90 [43]: 32 µg/mL
MIC90 [45]: 4 µg/mL
MIC90 [46]: 128 µg/mL
MIC90 [47]: 8 µg/mL
MIC90 [48]: 32 µg/mL
MIC90 [49]: 32 µg/mL
Compound: CC[C@H](C)[C@H](N)C(=O)N[C@@H](CC(C)C)C(=O)N[C@@H](CCCNC(=N)N)C(=O)N[C@@H](Cc1c[nH]c2ccccc12)C(=O)N1CCC[C@H]1C(=O)N[C@@H](Cc1c[nH]c2ccccc12)C(=O)N[C@@H](Cc1c[nH]c2ccccc12)C(=O)N1CCC[C@H]1C(=O)N[C@@H](Cc1c[nH]c2ccccc12)C(=O)N[C@@H](CCCNC(=N)N)C(=O)N[C@@H](CCCNC(=N)N)C(=O)N[C@@H](CCCCN)C(N)=O.Cl.Cl.Cl.Cl.Cl [OMIGANAN PENTAHYDROCHLORIDE] (H-ILRWPWWPWRRK-NH2)
MIC90 [27]: 4 µg/mL
hemolysis [44]: 10%

MIC90 [1]: 128 µg/mL
MIC90 [2]: 8 µg/mL
MIC90 [3]: 32 µg/mL
MIC90 [4]: 64 µg/mL
MIC90 [5]: 64 µg/mL
MIC90 [6]: 8 µg/mL
MIC90 [7]: 128 µg/mL
MIC90 [8]: 32 µg/mL
MIC90 [9]: 8 µg/mL
MIC90 [10]: 64 µg/mL
MIC90 [11]: 64 µg/mL
MIC90 [12]: 16 µg/mL
MIC90 [13]: 32 µg/mL
MIC90 [14]: 128 µg/mL
MIC90 [15]: 64 µg/mL
MIC90 [16]: 32 µg/mL
MIC90 [17]: 16 µg/mL
MIC90 [18]: 16 µg/mL
MIC90 [19]: 8 µg/mL
MIC90 [20]: 128 µg/mL
MIC90 [21]: 64 µg/mL
MIC90 [22]: 64 µg/mL
MIC90 [23]: 16 µg/mL
MIC90 [24]: 64 µg/mL
MIC90 [25]: 32 µg/mL
MIC90 [26]: 4 µg/mL
MIC90 [28]: 64 µg/mL
MIC90 [29]: 4 µg/mL
MIC90 [30]: 64 µg/mL
MIC90 [31]: 128 µg/mL
MIC90 [32]: 16 µg/mL
MIC90 [33]: 64 µg/mL
MIC90 [34]: 16 µg/mL
MIC90 [35]: 64 µg/mL
MIC90 [36]: 64 µg/mL
MIC90 [37]: 16 µg/mL
MIC90 [38]: 256 µg/mL
MIC90 [39]: 16 µg/mL
MIC90 [40]: 64 µg/mL
MIC90 [41]: 8 µg/mL
MIC90 [42]: 128 µg/mL
MIC90 [43]: 128 µg/mL
MIC90 [45]: 32 µg/mL
MIC90 [46]: 64 µg/mL
MIC90 [47]: 8 µg/mL
MIC90 [48]: 32 µg/mL
MIC90 [49]: 128 µg/mL
Compound: H-GLLKKWLKKWKEFKRIVGY-NH2
MIC90 [27]: 8 µg/mL
hemolysis [44]: 39.8%
